ChEMBL document CHEMBL1126849, “Synthesis of A-ring fluorinated derivatives of (17 alpha,20E/Z)-[125I]iodovinylestradiols: effect on receptor binding and receptor-mediated target tissue uptake” (J Med Chem, 1993)

target: T1, Estrogen receptor (Mus musculus) (UniProt O08537+P19785); assay: Relative binding affinity (RBA) for murine cytoplasmic estrogen receptor at 25 degree C for 2 hr; type: protein assay
Method in brief: (§1)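 Murine uterine cytoplasmic extract incubated 2 h at 4 °C or at 25 °C with 20 nM [3H]estradiol and competitors at 2 nM–20 μM. RBA is taken as 100 × the ratio of competitor to unlabeled estradiol concentration needed for 50% competition of specific [3H]estradiol binding.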

T1 sequence (O08537 whole entry, looked up): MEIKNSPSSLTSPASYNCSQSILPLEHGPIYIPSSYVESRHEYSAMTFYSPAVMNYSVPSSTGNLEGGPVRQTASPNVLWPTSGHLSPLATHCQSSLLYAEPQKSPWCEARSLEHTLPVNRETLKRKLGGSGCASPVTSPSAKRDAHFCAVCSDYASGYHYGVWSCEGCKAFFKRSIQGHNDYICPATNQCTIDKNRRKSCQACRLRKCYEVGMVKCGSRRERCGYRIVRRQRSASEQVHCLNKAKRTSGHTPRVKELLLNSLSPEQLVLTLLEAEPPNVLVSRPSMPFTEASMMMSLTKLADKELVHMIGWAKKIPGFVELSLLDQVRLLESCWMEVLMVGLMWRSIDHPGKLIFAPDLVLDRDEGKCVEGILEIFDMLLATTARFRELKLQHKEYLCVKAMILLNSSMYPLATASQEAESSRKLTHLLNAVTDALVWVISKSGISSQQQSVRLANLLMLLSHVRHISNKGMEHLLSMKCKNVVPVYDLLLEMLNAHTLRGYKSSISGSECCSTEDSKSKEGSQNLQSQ
T1 sequence (P19785 whole entry, looked up): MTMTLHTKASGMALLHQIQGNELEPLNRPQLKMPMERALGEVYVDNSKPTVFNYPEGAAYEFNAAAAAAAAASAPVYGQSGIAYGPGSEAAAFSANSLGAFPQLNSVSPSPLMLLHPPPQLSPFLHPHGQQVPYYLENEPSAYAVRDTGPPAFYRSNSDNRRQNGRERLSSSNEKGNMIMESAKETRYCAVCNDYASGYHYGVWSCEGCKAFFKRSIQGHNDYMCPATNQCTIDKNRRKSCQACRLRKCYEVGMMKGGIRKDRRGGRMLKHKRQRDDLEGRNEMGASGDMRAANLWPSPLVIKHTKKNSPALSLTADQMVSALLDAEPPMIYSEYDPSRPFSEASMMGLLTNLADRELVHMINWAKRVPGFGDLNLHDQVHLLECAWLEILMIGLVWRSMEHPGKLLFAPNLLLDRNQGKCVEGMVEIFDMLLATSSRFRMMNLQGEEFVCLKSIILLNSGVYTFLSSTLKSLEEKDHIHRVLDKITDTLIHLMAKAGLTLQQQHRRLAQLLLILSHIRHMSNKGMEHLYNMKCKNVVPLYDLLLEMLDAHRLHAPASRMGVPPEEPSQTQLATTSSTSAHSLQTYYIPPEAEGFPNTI

Row | RBA | Compound
1 | 166 | C#C[C@]1(O)CC[C@H]2[C@@H]3CCc4c(ccc(O)c4F)[C@H]3CC[C@@]21C

target: T1, Estrogen receptor (Mus musculus); assay: Relative binding affinity (RBA) for murine cytoplasmic estrogen receptor at 4C for 2 hr; type: protein assay; method in brief: as §1

Row | RBA | Compound
2 | 80 | C#C[C@]1(O)CC[C@H]2[C@@H]3CCc4c(ccc(O)c4F)[C@H]3CC[C@@]21C

target: T1, Estrogen receptor (Mus musculus); assay: Relative binding affinity (RBA) against murine cytoplasmic estrogen receptor incubated at 0-4 degree Celsius for 18 hours; type: protein assay
Method in brief: (§2)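 Competitive binding on murine uterine cytoplasmic extract with 20 nM [3H]estradiol and competitor steroids at 2 nM–20 μM, incubated 18 h at 0–4 °C. RBA = 100 × ratio of […] concentration giving 50% competition for specific binding. Mean of three experiments with SD.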

Row | RBA | Compound
3 | 43.2 | C[C@@H]1Cc2cc(O)ccc2[C@H]2CC[C@@]3(C)[C@@H](CC[C@@]3(O)/C=C/I)[C@H]12
4 | 64.3 | C=C[C@]1(O)CC[C@H]2[C@@H]3CCc4cc(O)c(F)cc4[C@H]3CC[C@@]21C
5 | 73.1 | C=C[C@]1(O)CC[C@H]2[C@@H]3[C@H](C)Cc4cc(O)ccc4[C@H]3CC[C@@]21C
6 | 32 | CO[C@H]1C[C@@]2(C)[C@@H](CC[C@@]2(O)/C=C\I)[C@@H]2CCc3cc(O)ccc3[C@H]21
7 | 119 | C=C[C@]1(O)CC[C@H]2[C@@H]3CCc4c(ccc(O)c4F)[C@H]3CC[C@@]21C
8 | 39.7 | C[C@]12CC[C@@H]3c4ccc(O)cc4CC[C@H]3[C@@H]1CC[C@@]2(O)/C=C/I
9 | 16.7 | C=C[C@]1(O)CC[C@H]2[C@@H]3CCc4c(ccc(O)c4F)[C@H]3[C@@H](OC)C[C@@]21C
10 | 44.9 | C[C@@H]1Cc2cc(O)ccc2[C@H]2CC[C@@]3(C)[C@@H](CC[C@@]3(O)/C=C\I)[C@H]12
11 | 27.7 | CO[C@H]1C[C@@]2(C)[C@@H](CC[C@@]2(O)/C=C/I)[C@@H]2CCc3cc(O)ccc3[C@H]21
12 | 33.3 | C=C[C@]1(O)CC[C@H]2[C@@H]3[C@H](C)Cc4cc(O)c(F)cc4[C@H]3CC[C@@]21C
13 | 15.3 | C=C[C@]1(O)CC[C@H]2[C@@H]3CCc4cc(O)ccc4[C@H]3[C@@H](OC)C[C@@]21C
14 | 15.9 | C=C[C@]1(O)CC[C@H]2[C@@H]3CCc4cc(O)c(F)cc4[C@H]3[C@@H](OC)C[C@@]21C
15 | 62.4 | C=C[C@]1(O)CC[C@H]2[C@@H]3[C@H](C)Cc4c(ccc(O)c4F)[C@H]3CC[C@@]21C
16 | 46.7 | C[C@]12CC[C@@H]3c4ccc(O)cc4CC[C@H]3[C@@H]1CC[C@@]2(O)/C=C\I

target: T1, Estrogen receptor (Mus musculus); assay: Relative binding affinity (RBA) for murine cytoplasmic estrogen receptor at 4C for 18 hr; type: protein assay; method in brief: as §2

Row | RBA | Compound
17 | 119 | C#C[C@]1(O)CC[C@H]2[C@@H]3CCc4c(ccc(O)c4F)[C@H]3CC[C@@]21C
